Experimental data taken from ChEMBL document CHEMBL4038284, “Synthesis of novel quinoline-based 4,5-dihydro-1H-pyrazoles as potential anticancer, antifungal, antibacterial and antiprotozoal agents” (Eur J Med Chem, 2017).
≈ marks a conversion by molar mass, not a printed value. Calls of active or inactive are those of the source. No cut-off for these calls is given here.

How the values were obtained:
RPMI-8226 = experiment: Growth inhibition of human RPMI8226 cells at 10 uM incubated for 48 hrs by sulforhodamine B assay; type: functional, cell-based
Method in brief: (§1)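 NCI 60-line panel, single 10 μM dose. Cells were grown in RPMI-1640 with 5% FBS and 2 mM L-glutamine and pre-incubated 24 h before compound addition (DMSO stock). Exposure was 48 h at 37 °C, 5% CO2. Cells were fixed with cold TCA (10% final), stained with 0.4% SRB, bound dye dissolved in 10 mM Tris base, A515 read. Growth was taken relative to time-zero and untreated control plates.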

Escherichia coli = experiment: Antibacterial activity against Escherichia coli ATCC 25922 after 24 hrs by resazurin dye based microdilution assay; type: functional; settings: ATCC 25922, 24 h
Method in brief: (§2)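 MIC taken as the lowest concentration giving visible inhibition and/or by resazurin (1 mg/mL). Gentamicin was the control. Run in duplicate, repeated at least three times.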

SN12C = experiment: Growth inhibition of human SN12C cells at 10 uM incubated for 48 hrs by sulforhodamine B assay; type: functional, cell-based
Method in brief: (§3)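 NCI-60 single-dose screen at 10 µM for 48 h. Cells were grown in RPMI-1640 with 5% FBS and 2 mM L-glutamine and preincubated 24 h before compound. Time-zero plates were TCA-fixed at compound addition. After exposure, cells were TCA-fixed, stained with SRB and read at 515 nm. Percentage growth was calculated against time-zero and untreated-control absorbances.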

OVCAR-3 = experiment: Growth inhibition of human OVCAR3 cells at 10 uM incubated for 48 hrs by sulforhodamine B assay; type: functional, cell-based; method in brief: as §1
COLO 205 = experiment: Growth inhibition of human COLO205 cells at 10 uM incubated for 48 hrs by sulforhodamine B assay; type: functional, cell-based
Method in brief: (§4)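 NCI 60-cell-line screen at a single 10 µM dose. Cells in RPMI-1640 with 5% FBS and 2 mM L-glutamine, pre-incubated 24 h, then treated for 48 h at 37 °C. TCA fixation, sulforhodamine B staining, absorbance at 515 nm. Percentage growth calculated against time-zero and untreated controls.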

Klebsiella pneumoniae = experiment: Antibacterial activity against ESBL positive Klebsiella pneumoniae ATCC 700603 after 24 hrs by resazurin dye based microdilution assay; type: functional; settings: Klebsiella pneumoniae, 700603, 24 h; method in brief: as §2
NCI-H522 = experiment: Growth inhibition of human NCI-H522 cells at 10 uM incubated for 48 hrs by sulforhodamine B assay; type: functional, cell-based; method in brief: as §1
SK-MEL-5 = experiment: Growth inhibition of human SK-MEL-5 cells at 10 uM incubated for 48 hrs by sulforhodamine B assay; type: functional, cell-based; method in brief: as §3
Candida albicans [1] = experiment: Growth inhibition of Candida albicans ATCC 10231 at 31.25 ug/ml incubated for 48 hrs under dark condition by broth microdilution method relative to control; type: functional; settings: ATCC 10231, 48 h, read-out: GI
Method in brief: (§5)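 CLSI M27-A3 broth microdilution in RPMI-1640, DMSO ≤1%. Inoculum 1-5 × 10^3 CFU/mL. Incubated 48 h at 30 °C, dark. % inhibition = 100 − (OD405 test − sterility control)/(OD405 growth control − sterility control), with growth and sterility control wells. Triplicate.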

Staphylococcus aureus = experiment: Antibacterial activity against vancomycin-intermediate Staphylococcus aureus after 24 hrs by resazurin dye based microdilution assay; type: functional; method in brief: as §2
Cryptococcus neoformans [2] = experiment: Growth inhibition of Cryptococcus neoformans ATCC 32264 at 31.25 ug/ml incubated for 48 hrs under dark condition by broth microdilution method relative to control; type: functional; settings: ATCC 32264, 48 h, read-out: GI; method in brief: as §5
HL-60(TB) = experiment: Growth inhibition of human HL-60(TB) cells at 10 uM incubated for 48 hrs by sulforhodamine B assay; type: functional, cell-based
Method in brief: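 NCI 60-line single-dose screen at 10 μM, 48 h. Cells in RPMI-1640 with 5% FBS and 2 mM L-glutamine at 37 °C, 5% CO2. Growth measured by TCA fixation and SRB staining (515 nm), relative to time-zero and untreated control wells.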

T47D = experiment: Growth inhibition of human T47D cells at 10 uM incubated for 48 hrs by sulforhodamine B assay; type: functional, cell-based; method in brief: as §3
HOP-62 = experiment: Growth inhibition of human HOP62 cells at 10 uM incubated for 48 hrs by sulforhodamine B assay; type: functional, cell-based; method in brief: as §4
SK-OV-3 = experiment: Growth inhibition of human SKOV3 cells at 10 uM incubated for 48 hrs by sulforhodamine B assay; type: functional, cell-based; method in brief: as §3
Cryptococcus neoformans [3] = experiment: Growth inhibition of Cryptococcus neoformans ATCC 32264 at 62.5 ug/ml incubated for 48 hrs under dark condition by broth microdilution method relative to control; type: functional; settings: ATCC 32264, 48 h, read-out: GI; method in brief: as §5
EKVX = experiment: Growth inhibition of human EKVX cells at 10 uM incubated for 48 hrs by sulforhodamine B assay; type: functional, cell-based; method in brief: as §4
SF-268 = experiment: Growth inhibition of human SF268 cells at 10 uM incubated for 48 hrs by sulforhodamine B assay; type: functional, cell-based; method in brief: as §1
IGROV-1 = experiment: Growth inhibition of human IGROV1 cells at 10 uM incubated for 48 hrs by sulforhodamine B assay; type: functional, cell-based; method in brief: as §1
A498 = experiment: Growth inhibition of human A498 cells at 10 uM incubated for 48 hrs by sulforhodamine B assay; type: functional, cell-based; method in brief: as §4
HOP-92 = experiment: Growth inhibition of human HOP92 cells at 10 uM incubated for 48 hrs by sulforhodamine B assay; type: functional, cell-based; method in brief: as §1
RXF 393 = experiment: Growth inhibition of human RXF393 cells at 10 uM incubated for 48 hrs by sulforhodamine B assay; type: functional, cell-based; method in brief: as §1
SK-MEL-28 = experiment: Growth inhibition of human SK-MEL-28 cells at 10 uM incubated for 48 hrs by sulforhodamine B assay; type: functional, cell-based; method in brief: as §3
SNB-19 = experiment: Growth inhibition of human SNB19 cells at 10 uM incubated for 48 hrs by sulforhodamine B assay; type: functional, cell-based; method in brief: as §3
Hs-578T = experiment: Growth inhibition of human Hs578T cells at 10 uM incubated for 48 hrs by sulforhodamine B assay; type: functional, cell-based; method in brief: as §1
U-251 = experiment: Growth inhibition of human U251 cells at 10 uM incubated for 48 hrs by sulforhodamine B assay; type: functional, cell-based; method in brief: as §3
Candida albicans [4] = experiment: Antifungal activity against Candida albicans ATCC 10231 incubated for 48 hrs under dark condition by broth microdilution method; type: functional; settings: ATCC 10231, 48 h
Method in brief: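 CLSI M27-A3 broth microdilution in RPMI-1640, DMSO ≤1%, compounds at 250-0.98 µg/mL final. Inoculum 1-5 × 10^3 CFU/mL. Incubated 48 h at 30 °C in a moist dark chamber, read at OD405. MIC80 and MIC50 taken from % inhibition dose-response curves (mean ± SEM, triplicate). Amphotericin B was the positive control.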

Cryptococcus neoformans [5] = experiment: Growth inhibition of Cryptococcus neoformans ATCC 32264 at 15.62 ug/ml incubated for 48 hrs under dark condition by broth microdilution method relative to control; type: functional; settings: ATCC 32264, 48 h, read-out: GI; method in brief: as §5
HCT-15 = experiment: Growth inhibition of human HCT15 cells at 10 uM incubated for 48 hrs by sulforhodamine B assay; type: functional, cell-based; method in brief: as §4
LOX IMVI = experiment: Growth inhibition of human LOXIMVI cells at 10 uM incubated for 48 hrs by sulforhodamine B assay; type: functional, cell-based; method in brief: as §1

Row | SMILES | growth inhibition (GI) (RPMI-8226) | MIC (Escherichia coli) [µg/mL] | growth inhibition (GI) (SN12C) | growth inhibition (GI) (OVCAR-3) | growth inhibition (GI) (COLO 205) | MIC (Klebsiella pneumoniae) [µg/mL] | growth inhibition (GI) (NCI-H522) | growth inhibition (GI) (SK-MEL-5) | inhibition of growth at 31.25 µg/mL (Candida albicans [1]) [%] | MIC (Staphylococcus aureus) [µg/mL] | inhibition of growth at 31.25 µg/mL (Cryptococcus neoformans [2]) [%] | growth inhibition (GI) (HL-60(TB)) | growth inhibition (GI) (T47D) | growth inhibition (GI) (HOP-62) | growth inhibition (GI) (SK-OV-3) | inhibition of growth at 62.5 µg/mL (Cryptococcus neoformans [3]) [%] | growth inhibition (GI) (EKVX) | MIC50 (Candida albicans [4]) [µg/mL] | MIC80 (Candida albicans [4]) [µg/mL] | inhibition of growth at 15.62 µg/mL (Cryptococcus neoformans [5]) [%] | also measured
1 | O=CN1N=C(c2ccc(Cl)cc2)CC1c1cccc(Nc2ccnc3cc(Cl)ccc23)c1 (stereo not drawn) | Active | > 1000 | Active | Active | Active | > 1000 | Active | Active | 24.5 | > 1000 | 55.7 | Active | Active | Active | Active | 59.7 | Active | 250 (≈ 542 µM) | ≥ 250 | 44 | growth inhibition (GI) (SF-268): Active; growth inhibition (GI) (IGROV-1): Active; growth inhibition (GI) (A498): Active; growth inhibition (GI) (HOP-92): Active; growth inhibition (GI) (RXF 393): Active; growth inhibition (GI) (SK-MEL-28): Active; growth inhibition (GI) (SNB-19): Active; growth inhibition (GI) (Hs-578T): Active; growth inhibition (GI) (U-251): Active; growth inhibition (GI) (HCT-15): Active; growth inhibition (GI) (LOX IMVI): Active
2 | O=Cc1cccc(Nc2ccnc3cc(Cl)ccc23)c1 |  | 62.5 (≈ 221 µM) |  |  |  | > 1000 |  |  | 10.6 | 125 (≈ 442 µM) | 14.3 |  |  |  |  | 19.6 |  | 250 (≈ 884 µM) | ≥ 250 | 9.47 | 
3 | COc1ccc(C2=NN(C=O)C(c3cccc(Nc4ccnc5cc(Cl)ccc45)c3)C2)cc1 (stereo not drawn) | Active | > 1000 | Active | Active | Active | > 1000 | Active | Active | 14.7 | > 1000 | 29.1 | Active | Active | Active | Active | 43.5 | Active | ≥ 250 | ≥ 250 | 23.6 | growth inhibition (GI) (SF-268): Active; growth inhibition (GI) (IGROV-1): Active; growth inhibition (GI) (A498): Active; growth inhibition (GI) (HOP-92): Active; growth inhibition (GI) (RXF 393): Active; growth inhibition (GI) (SK-MEL-28): Active; growth inhibition (GI) (SNB-19): Active; growth inhibition (GI) (Hs-578T): Active; growth inhibition (GI) (U-251): Active; growth inhibition (GI) (HCT-15): Active; growth inhibition (GI) (LOX IMVI): Active
4 | COc1ccc(C(=O)/C=C/c2cccc(Nc3ccnc4cc(Cl)ccc34)c2)cc1 | Active | > 1000 | Active | Active | Active | > 1000 | Active | Active | 26.9 | > 1000 | 7.31 | Active | Active | Active | Active | 13.9 | Active | 250 (≈ 603 µM) | ≥ 250 | 5.01 | growth inhibition (GI) (SF-268): Active; growth inhibition (GI) (IGROV-1): Active; growth inhibition (GI) (A498): Active; growth inhibition (GI) (HOP-92): Active; growth inhibition (GI) (RXF 393): Active; growth inhibition (GI) (SK-MEL-28): Active; growth inhibition (GI) (SNB-19): Active; growth inhibition (GI) (Hs-578T): Active; growth inhibition (GI) (U-251): Active; growth inhibition (GI) (HCT-15): Active; growth inhibition (GI) (LOX IMVI): Active
5 | COc1cc(C(=O)/C=C/c2cccc(Nc3ccnc4cc(Cl)ccc34)c2)cc(OC)c1OC | Active | > 1000 | Active | Active | Active | > 1000 | Active | Active | 6.92 | > 1000 | 3.63 | Active | Active | Active | Active | 6.09 | Active | ≥ 250 | ≥ 250 | 0 | growth inhibition (GI) (SF-268): Active; growth inhibition (GI) (IGROV-1): Active; growth inhibition (GI) (A498): Active; growth inhibition (GI) (HOP-92): Active; growth inhibition (GI) (RXF 393): Active; growth inhibition (GI) (SK-MEL-28): Active; growth inhibition (GI) (SNB-19): Active; growth inhibition (GI) (Hs-578T): Active; growth inhibition (GI) (U-251): Active; growth inhibition (GI) (HCT-15): Active; growth inhibition (GI) (LOX IMVI): Active
